Experimental data of several laboratories.
Lines come from different studies, so protocols differ.
Target: Mitogen-activated protein kinase 3 (MAPK3, Homo sapiens, UniProt P27361)

SMILES | test | setting | endpoint | value
Cc1ccc(NC(=O)c2ccnc(C(F)(F)F)c2)cc1-c1cc(OCCO)nc(N2CCOCC2)c1 | binding | 1 µM | remaining binding | 100%
C#Cc1cc(-c2cc(Nc3nc(N[C@@H](C)c4ccc(F)cn4)ncc3Cl)n[nH]2)ccc1C=O | enzyme activity, inhibitor | 0.2 µM | inhibition | 5.48%
c1ccc(-c2ccc3c(c2)NC(C2Nc4cc(-c5ccccc5)ccc4O2)O3)cc1 (stereo not shown) | enzyme activity, inhibitor, ADP detection | 10 µM | inhibition | 54.7%
Cc1cc(O)c(-c2ccc([C@@H](C)CN(C)C)cc2)c2c1[nH]c(=O)c1sccc12 | enzyme activity, inhibitor | 0.1 µM | inhibition | 15.1%
CCCCC(=O)Nc1ccc(-c2ccc3ncn(CCC)c(=O)c3c2)cn1 | binding, competition with immobilised ligand | 0.5 µM | remaining binding | 97%
N#Cc1ccc(NC(=O)Nc2ccccc2)cc1 | cell-free assay, competition with immobilised ligand | 25 µM | remaining binding | 100%
C=CC(=O)N1CCC[C@@H](n2nc(-c3ccc(Oc4ccccc4)cc3)c3c(N)ncnc32)C1 | enzyme activity, inhibitor | 1 µM | inhibition | 3%
C[C@H]1CC[C@H](n2c3cnccc3c3cnc(Nc4ccc5c(n4)CCN(C(=O)CO)C5)nc32)CC1 | cell-free assay | 1 µM | remaining signal | 100%
CC#CC(=O)N1CCC[C@H]1c1nc(-c2ccc(C(=O)Nc3ccccn3)cc2)c2c(N)nccn12 | enzyme activity, inhibitor | 1 µM | inhibition | 12%
O=C(O)CCC(=O)OCCN(Cc1ccc(Oc2ccc([N+](=O)[O-])cc2)cc1)C(=O)C(Cl)Cl | enzyme activity, inhibitor, ADP detection | 10 µM | inhibition | 49.3%
